Assay results from ChEMBL document CHEMBL1148118, “Immunomodulatory proanthocyanidins from Ecdysanthera utilis” (J Nat Prod, 2002).
The source made the active and inactive calls. The rule behind the calls is not given here.

What was measured:
Format in all cases: functional, cell-based
PBMC [1] = assay: Inhibition of PHA-stimulated human PBMC proliferation assessed as [3H]thymidine uptake after 3 days by scintillation counting
Method in brief: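 Ficoll-Hypaque-isolated human PBMC at 2 × 10^6 cells/mL in RPMI-1640 with 2% FCS, 100 µL/well, with or without 5 µg/mL PHA plus test compound. Incubated 3 days at 37 °C in 5% CO2. 3H-thymidine (1 µCi/well) was then added for 16 h, and cells were harvested onto glass-fiber filters for scintillation counting. % inhibition = (control CPM − treated CPM)/control CPM × 100. DMSO 0.1% vehicle.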

PBMC [2] = assay: Immunomodulatory activity in PHA-stimulated human PBMC assessed as inhibition of IFN-gamma production after 3 days by enzyme immuno assay
Method in brief: (§1)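 Human PBMC isolated by Ficoll-Hypaque density gradient, resuspended in RPMI-1640 with 2% FCS and penicillin/streptomycin. 2 × 10^5 cells/well cultured with PHA (5 µg/mL) plus 0, 6, 12.5, 25, 50 or 100 µM compound for 3 days. IL-2 and IFN-γ measured in the supernatants by EIA. Each point is the mean of three independent experiments.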

PBMC [3] = assay: Immunomodulatory activity in PHA-stimulated human PBMC assessed as inhibition of IL2 production after 3 days by enzyme immuno assay; method in brief: as §1

SMILES | Activity (PBMC [1]) | also measured
Oc1cc(O)c2c(c1)O[C@@]1(c3ccc(O)c(O)c3)Oc3cc(O)c4c(c3[C@@H]2[C@H]1O)O[C@@]1(c2ccc(O)c(O)c2)Oc2cc(O)c3c(c2[C@@H]4[C@@H]1O)O[C@H](c1ccc(O)c(O)c1)[C@H](O)C3 | inactive | –
Oc1cc(O)c2c(c1)O[C@@]1(c3ccc(O)c(O)c3)Oc3cc(O)c4c(c3[C@@H]2[C@H]1O)O[C@H](c1ccc(O)c(O)c1)[C@@H](O)C4 [PROANTHOCYANIDIN A1] | – | Activity (PBMC [2]): Dose-dependent effect; IC50 (PBMC [2]; 72 h): 5.1 µM; IC50 (PBMC [1]): 30.6 µM; Activity (PBMC [3]): Dose-dependent effect; IC50 (PBMC [3]; 72 h): 25 µM
Oc1cc(O)c2c(c1)O[C@@]1(c3ccc(O)c(O)c3)Oc3cc(O)c4c(c3[C@@H]2[C@H]1O)O[C@H](c1ccc(O)c(O)c1)[C@H](O)C4 | inactive | –
Oc1cc(O)c2c(c1)O[C@H](c1ccc(O)c(O)c1)[C@H](O)C2 | inactive | –
Oc1cc(O)c2c(c1)O[C@H](c1ccc(O)c(O)c1)[C@H](O)[C@H]2c1c(O)cc(O)c2c1O[C@@]1(c3ccc(O)c(O)c3)Oc3cc(O)c4c(c3[C@@H]2[C@H]1O)O[C@H](c1ccc(O)c(O)c1)[C@H](O)[C@@H]4c1c(O)cc(O)c2c1O[C@H](c1ccc(O)c(O)c1)[C@H](O)C2 | inactive | –
Oc1cc(O)c2c(c1)O[C@H](c1ccc(O)c(O)c1)[C@H](O)[C@H]2c1c(O)cc(O)c2c1O[C@H](c1ccc(O)c(O)c1)[C@H](O)C2 | inactive | –
Oc1cc(O)c2c(c1)O[C@@]1(c3ccc(O)c(O)c3)Oc3cc(O)c4c(c3[C@@H]2[C@H]1O)O[C@H](c1ccc(O)c(O)c1)[C@H](O)[C@@H]4c1c(O)cc(O)c2c1O[C@H](c1ccc(O)c(O)c1)[C@H](O)C2 | inactive | –
